Converted amounts (≈) assume the structure as drawn.
Key:
Staphylococcus aureus [1] = assay: Antimicrobial activity against heterogenous vancomycin-intermediate-, methicillin-resistant Staphylococcus aureus 618 assessed as time required to induce sub-MIC effect at 0.4 times MIC […] by plate counting method; format: functional
Outline: (§1)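 SME, viable plate count method: no prior drug exposure. About 5 × 10^6 CFU/ml in Mueller-Hinton broth at 35°C received 0.2, 0.3 or 0.4× MIC, alongside a drug-free tube. Counts were taken at the start, then every 2 h until McFarland no. 1 turbidity, as log10 CFU/ml against time. Two separate experiments, each with a new inoculum.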

Enterococcus faecalis [2] = assay: Antimicrobial activity against Enterococcus faecalis ATCC 29212 assessed as time required to induce sub-MIC effect at 0.4 times MIC exposed for 2 hrs by plate counting method; format: functional
Outline: (§2)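 Unexposed Mueller-Hinton broth cultures (about 5 × 10^6 CFU/ml, 35°C) were handled as in the PA-SME set but without the 10× MIC pre-exposure. They were diluted 1:1,000, then given telavancin at final 0.2, 0.3 or 0.4× MIC, with a drug-free control. Viable counts were taken every 2 h until McFarland no. 1 turbidity. Effect duration comes from log10 CFU/ml-time plots; two separate experiments with new inocula.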

Staphylococcus aureus [3] = assay: Antimicrobial activity against vancomycin-susceptible-, methicillin-resistant Staphylococcus aureus 1307 assessed as time required to induce post antibiotic sub-MIC effect at 0.4 times MIC […] by plate counting method; format: functional
Outline: (§3)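 After 1 h preexposure to 10× MIC at 35°C and 1:1,000 dilution, cultures were split, and drug was re-added to final 0.2, 0.3 or 0.4× MIC, with a drug-free tube. Viable counts were taken every 2 h until McFarland 1 turbidity. Duration was derived from log10 CFU/ml versus time curves. Two experiments were run, each with a new inoculum.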

Staphylococcus aureus [4] = assay: Antimicrobial activity against vancomycin-intermediate-, methicillin-resistant Staphylococcus aureus 1984 assessed as time required to induce post antibiotic sub-MIC effect at 0.4 times MIC […] by plate counting method; format: functional
Outline: (§4)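 PAE was first induced with 10× MIC for 1 h at 35°C (inoculum about 5 × 10^6 CFU/ml, Mueller-Hinton broth) and ended by 1:1,000 dilution. Cultures were then split and given 0.2, 0.3 or 0.4× MIC, with one tube left without drug. Viable counts were taken before exposure, after dilution, then every 2 h until McFarland no. 1 turbidity. Two separate experiments, each with a new inoculum.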

Enterococcus faecalis [5] = assay: Antimicrobial activity against Enterococcus faecalis HMC 571 assessed as time required to induce post antibiotic sub-MIC effect at 0.4 times MIC […] by plate counting method; format: functional; outline: as §4
Enterococcus faecium [6] = assay: Antimicrobial activity against Enterococcus faecium HMC 588 assessed as time required to induce post antibiotic sub-MIC effect at 0.4 times MIC […] by plate counting method; format: functional
Outline: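 Mueller-Hinton broth cultures of about 5 × 10^6 CFU/ml were pre-exposed to telavancin at 10× MIC for 1 h at 35°C, then diluted 1:1,000. Telavancin was re-added to final 0.2, 0.3 or 0.4× MIC, alongside a drug-free tube. Viable counts were taken before exposure, after dilution, then every 2 h until McFarland no. 1 turbidity. Duration comes from log10 CFU/ml-versus-time plots; two separate experiments with fresh inocula.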

[7] = Elimination half life in healthy human at 5 mg/kg, iv; format: ADME, organism-based; parameters: dose 5 mg/kg, route intravenous; conditions: in vivo, read-out: beta t1/2
Streptococcus pyogenes = assay: Antimicrobial activity against Streptococcus pyogenes HMC 414 by microdilution method; format: functional
Staphylococcus aureus [8] = assay: Antimicrobial activity against vancomycin-susceptible-, methicillin-resistant Staphylococcus aureus ATCC 33591 assessed as time required to induce sub-MIC effect at 0.2 times MIC exposed for 2 hrs by plate counting method; format: functional
Outline: (§5)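 Sub-MIC effect: cultures not preexposed to drug were diluted and handled as in the PA-SME procedure in Mueller-Hinton broth with final 0.2, 0.3 or 0.4× MIC, plus a drug-free control. Viable plate counts were taken every 2 h until McFarland 1 turbidity. Duration was derived from growth curves. Two experiments were run, each with a new inoculum.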

Staphylococcus aureus [9] = assay: Antimicrobial activity against vancomycin-susceptible-, methicillin-resistant Staphylococcus aureus 1306 assessed as time required to induce sub-MIC effect at 0.2 times MIC exposed for 2 hrs by plate counting method; format: functional; outline: as §5
Staphylococcus aureus [10] = assay: Antimicrobial activity against vancomycin-intermediate-, methicillin-resistant Staphylococcus aureus 555 assessed as time required to induce sub-MIC effect at 0.2 times MIC […] by plate counting method; format: functional; outline: as §1
Staphylococcus aureus [11] = assay: Antimicrobial activity against vancomycin-intermediate-, methicillin-resistant Staphylococcus aureus 770 assessed as time required to induce sub-MIC effect at 0.2 times MIC […] by plate counting method; format: functional; outline: as §1
Streptococcus agalactiae [12] = assay: Antimicrobial activity against Streptococcus agalactiae HMC 5 assessed as time required to induce sub-MIC effect at 0.2 times MIC exposed for 2 hrs by plate counting method; format: functional; outline: as §2
Staphylococcus aureus [13] = assay: Antimicrobial activity against vancomycin-susceptible-, methicillin-resistant Staphylococcus aureus 1306 assessed as time required to induce post antibiotic sub-MIC effect at 0.2 times MIC pre-exposed to Telavancin […] by plate counting method; format: functional; outline: as §3
Staphylococcus aureus [14] = assay: Antimicrobial activity against vancomycin-susceptible-, methicillin-resistant Staphylococcus aureus 1307 assessed as time required to induce sub-MIC effect at 0.3 times MIC exposed for 2 hrs by plate counting method; format: functional; outline: as §5
Streptococcus agalactiae [15] = assay: Antimicrobial activity against Streptococcus agalactiae HMC 5 assessed as time required to induce sub-MIC effect at 0.3 times MIC exposed for 2 hrs by plate counting method; format: functional; outline: as §2
Enterococcus faecalis [16] = assay: Antimicrobial activity against Enterococcus faecalis ATCC 29212 assessed as time required to induce sub-MIC effect at 0.3 times MIC exposed for 2 hrs by plate counting method; format: functional; outline: as §2
Enterococcus faecium [17] = assay: Antimicrobial activity against Enterococcus faecium HMC 588 assessed as time required to induce sub-MIC effect at 0.3 times MIC exposed for 2 hrs by plate counting method; format: functional; outline: as §2
Staphylococcus aureus [18] = assay: Antimicrobial activity against vancomycin-susceptible-, methicillin-resistant Staphylococcus aureus 1307 assessed as time required to induce post antibiotic sub-MIC effect at 0.3 times MIC […] by plate counting method; format: functional; outline: as §3
Staphylococcus aureus [19] = assay: Antimicrobial activity against vancomycin-resistant-, methicillin-resistant Staphylococcus aureus 510 assessed as time required to induce post antibiotic sub-MIC effect at 0.3 times MIC […] by plate counting method; format: functional; outline: as §3
Staphylococcus aureus [20] = assay: Antimicrobial activity against vancomycin-resistant-, methicillin-resistant Staphylococcus aureus 510 assessed as time required to induce post antibiotic sub-MIC effect at 0.2 times MIC pre-exposed to Telavancin for 1 hr by plate counting method
Staphylococcus aureus [21] = assay: Antimicrobial activity against vancomycin-intermediate-, methicillin-resistant Staphylococcus aureus 1287 assessed as time required to induce post antibiotic sub-MIC effect at 0.2 times MIC pre-exposed to Telavancin for 1 hr by plate counting method

CCCCCCCCCCNCCN[C@@]1(C)C[C@H](O[C@H]2[C@H](Oc3c4cc5cc3Oc3ccc(cc3Cl)[C@@H](O)[C@@H](NC(=O)[C@@H](CC(C)C)NC)C(=O)N[C@@H](CC(N)=O)C(=O)N[C@H]5C(=O)N[C@H]3C(=O)N[C@H](C(=O)N[C@H](C(=O)O)c5cc(O)c(CNCP(=O)(O)O)c(O)c5-c5cc3ccc5O)[C@H](O)c3ccc(c(Cl)c3)O4)O[C@H](CO)[C@@H](O)[C@@H]2O)O[C@@H](C)[C@H]1O [TELAVANCIN]
PAE (Staphylococcus aureus [1]): 2.3 h | PAE (Enterococcus faecalis [2]): 3.6 h | PAE (Staphylococcus aureus [3]): > 10.5 h | PAE (Staphylococcus aureus [4]): > 10 h | PAE (Enterococcus faecalis [5]): 10.6 h | PAE (Enterococcus faecium [6]): > 10 h | half-life [7]: > 420 min | MIC (Streptococcus pyogenes): 0.06 µg/mL (≈ 0.0342 µM) | PAE (Staphylococcus aureus [8]): 0.3 h | PAE (Staphylococcus aureus [9]): 0.7 h | PAE (Staphylococcus aureus [10]): 0.3 h | PAE (Staphylococcus aureus [11]): 0.7 h | PAE (Streptococcus agalactiae [12]): 0.2 h | PAE (Staphylococcus aureus [13]): 2.9 h | PAE (Staphylococcus aureus [14]): 2.6 h | PAE (Streptococcus agalactiae [15]): 2.1 h | PAE (Enterococcus faecalis [16]): 2 h | PAE (Enterococcus faecium [17]): 7.2 h | PAE (Staphylococcus aureus [18]): > 10.5 h | PAE (Staphylococcus aureus [19]): 6 h | PAE (Staphylococcus aureus [20]): 5.6 h | PAE (Staphylococcus aureus [21]): 5.1 h
